Data as given in ChEMBL document CHEMBL4017468, “Synthesis and biological evaluation of pyrimidine derivatives with diverse azabicyclic ether/amine as novel GPR119 agonist” (Bioorg Med Chem Lett, 2017).

Target: T1, Glucose-dependent insulinotropic receptor (Homo sapiens, UniProt Q8TDV5)
T1 sequence (Q8TDV5 whole entry): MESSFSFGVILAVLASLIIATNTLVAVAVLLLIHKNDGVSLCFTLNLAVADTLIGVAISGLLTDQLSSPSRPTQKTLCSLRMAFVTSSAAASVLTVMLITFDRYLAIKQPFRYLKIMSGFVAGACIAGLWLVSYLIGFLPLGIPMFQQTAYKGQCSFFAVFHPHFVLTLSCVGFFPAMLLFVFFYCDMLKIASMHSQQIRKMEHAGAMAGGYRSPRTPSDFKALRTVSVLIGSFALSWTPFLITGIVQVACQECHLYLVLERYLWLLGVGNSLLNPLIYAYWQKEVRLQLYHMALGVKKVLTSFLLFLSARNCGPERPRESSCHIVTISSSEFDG
Experiment: Agonist activity at human GPR119 expressed in HEK293 cells assessed as increase in cAMP stimulation measured after 60 mins by TR-FRET assay
Type: functional, cell-based
Procedure, shortened: (§1)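 HEK293 cells seeded at 4×10^3 cells/well, grown 24 h, then transiently transfected with a GPR119 expression plasmid using Lipofectamine/Plus. After 24 h, compounds were added in KRBH buffer with 0.1% BSA and 500 μM IBMX for 60 min at 37 °C. Cells were lysed 10 min at room temperature (50 mM phosphate, 1 M KF, 1.25% Triton X-100, pH 7.0). cAMP was read by HTRF. EC50 was taken as the concentration giving 50% of OEA-stimulated cAMP, and %max as the response relative to maximal OEA effect.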

Row | Compound | EC50 [nM]
1 | CC(C)(C)OC(=O)N1CC2CCC1CC2Nc1ncnc(Nc2ccc(S(C)(=O)=O)cc2)c1[N+](=O)[O-] (stereo in doubt; 27r) [listing 1 of 2 here] | 5.6
2 | CC(C)(C)OC(=O)N1CC2CC(Nc3ncnc(Nc4ccc(S(C)(=O)=O)cc4F)c3[N+](=O)[O-])C1C2 (stereo in doubt; 27g) [listing 1 of 2 here] | 236
3 | CC(C)(C)OC(=O)N1CC2CC1CC2Nc1ncnc(Nc2ccc(S(C)(=O)=O)cc2F)c1[N+](=O)[O-] (stereo in doubt; 27k) [listing 1 of 2 here] | > 10000
4 | CC(C)(C)OC(=O)N1C[C@@H]2CC[C@@H]1C[C@@H]2Oc1ncnc(Nc2ccc(S(C)(=O)=O)cc2F)c1[N+](=O)[O-] (relative stereo) | 1.2
5 | CC(C)(C)OC(=O)N1CC2CCC1CC2Oc1ncnc(Nc2ccc(S(C)(=O)=O)cc2F)c1[N+](=O)[O-] (stereo unspecified) | > 10000
6 | CC(C)(C)OC(=O)N1CC2CCC1CC2Nc1ncnc(Nc2ccc(S(C)(=O)=O)cc2F)c1[N+](=O)[O-] (stereo in doubt; 27s) [listing 1 of 2 here] | 5.3
7 | CC(C)(C)OC(=O)N1CC2CC(Nc3ncnc(Nc4ccc(S(C)(=O)=O)cc4F)c3[N+](=O)[O-])C1C2 (stereo in doubt; 27e) [listing 1 of 2 here] | 53
8 | CC(C)(C)OC(=O)N1CC2CCC1CC2Nc1ncnc(Nc2ccc(S(C)(=O)=O)cc2F)c1[N+](=O)[O-] (stereo in doubt; 27q) [listing 1 of 2 here] | 1.8
9 | CC(C)(C)OC(=O)N1CC2CCC1CC2Nc1ncnc(Nc2ccc(S(C)(=O)=O)cc2)c1[N+](=O)[O-] (stereo in doubt; 27t) [listing 1 of 2 here] | 6.4
10 | CC(C)(C)OC(=O)N1CC2CC(Oc3ncnc(Nc4ccc(S(C)(=O)=O)cc4F)c3[N+](=O)[O-])C1C2 (stereo unspecified) | 77.7
11 | CC(C)(C)OC(=O)N1CC2CC1CC2Nc1ncnc(Nc2ccc(S(C)(=O)=O)cc2)c1[N+](=O)[O-] (stereo in doubt; 27j) [listing 1 of 2 here] | 48.2
12 | CC(C)(C)OC(=O)N1CC2CC1CC2Oc1ncnc(Nc2ccc(S(C)(=O)=O)cc2)c1[N+](=O)[O-] (stereo unspecified) | 110
13 | CC(C)(C)OC(=O)N1CC2CC(Nc3ncnc(Nc4ccc(S(C)(=O)=O)cc4)c3[N+](=O)[O-])C1C2 (stereo in doubt; 27h) [listing 1 of 2 here] | > 10000
14 | CC(C)(C)OC(=O)N1CC2CCC1CC2Oc1ncnc(Nc2ccc(S(C)(=O)=O)cc2)c1[N+](=O)[O-] (stereo in doubt; 27p) [listing 1 of 2 here] | > 10000
15 | CC(C)(C)OC(=O)N1CC2CC1CC2Nc1ncnc(Nc2ccc(S(C)(=O)=O)cc2)c1[N+](=O)[O-] (stereo in doubt; 27l) [listing 1 of 2 here] | > 10000
16 | CC(C)(C)OC(=O)N1CC2CCC1CC2Oc1ncnc(Nc2ccc(S(C)(=O)=O)cc2)c1[N+](=O)[O-] (stereo in doubt; 27n) [listing 1 of 2 here] | 3.1
17 | CC(C)(C)OC(=O)N1CC2CC(Nc3ncnc(Nc4ccc(S(C)(=O)=O)cc4)c3[N+](=O)[O-])C1C2 (stereo in doubt; 27f) [listing 1 of 2 here] | > 1000
18 | CC(C)(C)OC(=O)N1CC2CC1CC2Oc1ncnc(Nc2ccc(S(C)(=O)=O)cc2F)c1[N+](=O)[O-] (stereo unspecified) | 5.6
19 | CC(C)(C)OC(=O)N1CC2CC(Oc3ncnc(Nc4ccc(S(C)(=O)=O)cc4)c3[N+](=O)[O-])C1C2 (stereo unspecified) | 315
20 | CC(C)(C)OC(=O)N1CC2CC1CC2Nc1ncnc(Nc2ccc(S(C)(=O)=O)cc2F)c1[N+](=O)[O-] (stereo in doubt; 27i) [listing 1 of 2 here] | 4.9

Target: T2, Glucose-dependent insulinotropic receptor (Homo sapiens) (UniProt Q8TDV5)
T2 sequence (whole entry): T1 sequence (Q8TDV5 whole entry)
Experiment: Agonist activity at human GPR119 expressed in HEK293 cells assessed as increase in cAMP stimulation measured after 60 mins by TR-FRET assay relative to oleoylethanolamide
Type: functional, cell-based
Procedure, shortened: as §1

Row | Compound | %max [%]
21 | CC(C)(C)OC(=O)N1CC2CC(Nc3ncnc(Nc4ccc(S(C)(=O)=O)cc4)c3[N+](=O)[O-])C1C2 (stereo in doubt; 27h) [listing 2 of 2 here] | 21.6
22 | CC(C)(C)OC(=O)N1CC2CC1CC2Nc1ncnc(Nc2ccc(S(C)(=O)=O)cc2F)c1[N+](=O)[O-] (stereo in doubt; 27k) [listing 2 of 2 here] | 34.8
23 | CC(C)(C)OC(=O)N1CC2CCC1CC2Oc1ncnc(Nc2ccc(S(C)(=O)=O)cc2)c1[N+](=O)[O-] (stereo in doubt; 27n) [listing 2 of 2 here] | 71.9
24 | CC(C)(C)OC(=O)N1CC2CC1CC2Nc1ncnc(Nc2ccc(S(C)(=O)=O)cc2)c1[N+](=O)[O-] (stereo in doubt; 27l) [listing 2 of 2 here] | 25.1
25 | CC(C)(C)OC(=O)N1C[C@@H]2CC[C@@H]1C[C@@H]2Oc1ncnc(Nc2ccc(S(C)(=O)=O)cc2F)c1[N+](=O)[O-] (relative stereo) | 112
26 | CC(C)(C)OC(=O)N1CC2CCC1CC2Nc1ncnc(Nc2ccc(S(C)(=O)=O)cc2F)c1[N+](=O)[O-] (stereo in doubt; 27s) [listing 2 of 2 here] | 63.2
27 | CC(C)(C)OC(=O)N1CC2CCC1CC2Oc1ncnc(Nc2ccc(S(C)(=O)=O)cc2F)c1[N+](=O)[O-] (stereo unspecified) | 32.9
28 | CC(C)(C)OC(=O)N1CC2CC(Nc3ncnc(Nc4ccc(S(C)(=O)=O)cc4)c3[N+](=O)[O-])C1C2 (stereo in doubt; 27f) [listing 2 of 2 here] | 38.9
29 | CC(C)(C)OC(=O)N1CC2CCC1CC2Nc1ncnc(Nc2ccc(S(C)(=O)=O)cc2)c1[N+](=O)[O-] (stereo in doubt; 27r) [listing 2 of 2 here] | 78.9
30 | CC(C)(C)OC(=O)N1CC2CC1CC2Nc1ncnc(Nc2ccc(S(C)(=O)=O)cc2)c1[N+](=O)[O-] (stereo in doubt; 27j) [listing 2 of 2 here] | 94.3
31 | CC(C)(C)OC(=O)N1CC2CC(Nc3ncnc(Nc4ccc(S(C)(=O)=O)cc4F)c3[N+](=O)[O-])C1C2 (stereo in doubt; 27e) [listing 2 of 2 here] | 76.7
32 | CC(C)(C)OC(=O)N1CC2CC(Oc3ncnc(Nc4ccc(S(C)(=O)=O)cc4F)c3[N+](=O)[O-])C1C2 (stereo unspecified) | 52.6
33 | CC(C)(C)OC(=O)N1CC2CC1CC2Oc1ncnc(Nc2ccc(S(C)(=O)=O)cc2)c1[N+](=O)[O-] (stereo unspecified) | 101
34 | CC(C)(C)OC(=O)N1CC2CCC1CC2Nc1ncnc(Nc2ccc(S(C)(=O)=O)cc2F)c1[N+](=O)[O-] (stereo in doubt; 27q) [listing 2 of 2 here] | 104
35 | CCCCCCCC/C=C\CCCCCCCC(=O)NCCO | 100
36 | CC(C)(C)OC(=O)N1CC2CC1CC2Nc1ncnc(Nc2ccc(S(C)(=O)=O)cc2F)c1[N+](=O)[O-] (stereo in doubt; 27i) [listing 2 of 2 here] | 97
37 | CC(C)(C)OC(=O)N1CC2CC(Nc3ncnc(Nc4ccc(S(C)(=O)=O)cc4F)c3[N+](=O)[O-])C1C2 (stereo in doubt; 27g) [listing 2 of 2 here] | 63.4
38 | CC(C)(C)OC(=O)N1CC2CCC1CC2Oc1ncnc(Nc2ccc(S(C)(=O)=O)cc2)c1[N+](=O)[O-] (stereo in doubt; 27p) [listing 2 of 2 here] | 44.7
39 | CC(C)(C)OC(=O)N1CC2CC1CC2Oc1ncnc(Nc2ccc(S(C)(=O)=O)cc2F)c1[N+](=O)[O-] (stereo unspecified) | 86.7
40 | CC(C)(C)OC(=O)N1CC2CCC1CC2Nc1ncnc(Nc2ccc(S(C)(=O)=O)cc2)c1[N+](=O)[O-] (stereo in doubt; 27t) [listing 2 of 2 here] | 58.1
41 | CC(C)(C)OC(=O)N1CC2CC(Oc3ncnc(Nc4ccc(S(C)(=O)=O)cc4)c3[N+](=O)[O-])C1C2 (stereo unspecified) | 58.4
